In ChEMBL document CHEMBL1255347, “Multiclonal outbreak of Klebsiella pneumoniae producing extended-spectrum beta-lactamase CTX-M-2 and novel variant CTX-M-59 in a neonatal intensive care unit in Brazil” (2008):
Values after ≈ are worked out from the molar mass of the structure shown.

How the values were obtained:
Format in all cases: functional
Klebsiella pneumoniae [1] = experiment: Antimicrobial activity against CTX-M-2 producing Klebsiella pneumoniae with PFGE pulsotype B by Etest
How it was run: (§1)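 Clinical K. pneumoniae isolates from a neonatal ICU outbreak near São Paulo were typed by XbaI PFGE using Tenover criteria. Cultures were grown in LB broth at 37°C. Etest MICs followed the manufacturer's instructions, with cefotaxime and ceftazidime each tested with and without clavulanic acid.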

Klebsiella pneumoniae [2] = experiment: Antimicrobial activity against CTX-M-59 producing Klebsiella pneumoniae with PFGE pulsotype C by Etest
Klebsiella pneumoniae [3] = experiment: Antimicrobial activity against SHV-5 producing Klebsiella pneumoniae with PFGE pulsotype D by Etest; how it was run: as §1
Klebsiella pneumoniae [4] = experiment: Antimicrobial activity against CTX-M-2 producing Klebsiella pneumoniae with PFGE pulsotype F by Etest
Klebsiella pneumoniae [5] = experiment: Antimicrobial activity against CTX-M-59 producing Klebsiella pneumoniae with PFGE pulsotype G by Etest; how it was run: as §1
Klebsiella pneumoniae [6] = experiment: Antimicrobial activity against CTX-M-2 producing Klebsiella pneumoniae with PFGE pulsotype H by Etest; how it was run: as §1
Klebsiella pneumoniae [7] = experiment: Antimicrobial activity against CTX-M-2 producing Klebsiella pneumoniae with PFGE pulsotype I by Etest
Klebsiella pneumoniae [8] = experiment: Antimicrobial activity against CTX-M-2 producing Klebsiella pneumoniae with PFGE pulsotype J by Etest
Escherichia coli [9] = experiment: Antimicrobial activity against Escherichia coli str. K-12 substr. DH10B harboring plasmid CTX-M-2; settings: K-12 DH10B
How it was run: (§2)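 blaCTX-M PCR products were cut with XbaI/BamHI and cloned into pBC-SK(−), then electroporated into E. coli DH10B. Transformants were selected on LB agar with ampicillin 50 μg/ml and chloramphenicol 30 μg/ml, and sequences were confirmed. These clones were used for β-lactam MICs, with and without clavulanic acid.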

Escherichia coli [10] = experiment: Antimicrobial activity against Escherichia coli str. K-12 substr. DH10B harboring plasmid CTX-M-59; settings: K-12 DH10B; how it was run: as §2
Klebsiella pneumoniae [11] = experiment: Antimicrobial activity against CTX-M-2 and TEM-1 producing Klebsiella pneumoniae transconjugants/transformants with PFGE pulsotype B by Etest
How it was run: (§3)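 The recipient was E. coli XL1-Blue Rifr NAr. Plasmids moved by broth mating, with transconjugants selected on LB agar containing ampicillin, rifampin and nalidixic acid, each at 50 μg/ml. Where mating failed, alkaline-lysis plasmid extracts were electroporated and selected on ampicillin 50 μg/ml. β-lactam MICs were read by Etest, with and without clavulanic acid.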

Klebsiella pneumoniae [12] = experiment: Antimicrobial activity against SHV-5 producing Klebsiella pneumoniae transconjugants/transformants with PFGE pulsotype D by Etest; how it was run: as §3
Klebsiella pneumoniae [13] = experiment: Antimicrobial activity against CTX-M-2 producing Klebsiella pneumoniae with PFGE pulsotype A by Etest; how it was run: as §1
Klebsiella pneumoniae [14] = experiment: Antimicrobial activity against CTX-M-59 producing Klebsiella pneumoniae with PFGE pulsotype E by Etest
Klebsiella pneumoniae [15] = experiment: Antimicrobial activity against CTX-M-2 and TEM-1 producing Klebsiella pneumoniae transconjugants/transformants with PFGE pulsotype A by Etest; how it was run: as §3
Klebsiella pneumoniae [16] = experiment: Antimicrobial activity against CTX-M-59 and TEM-1 producing Klebsiella pneumoniae transconjugants/transformants with PFGE pulsotype C by Etest; how it was run: as §3
Klebsiella pneumoniae [17] = experiment: Antimicrobial activity against CTX-M-59 and TEM-1 producing Klebsiella pneumoniae transconjugants/transformants with PFGE pulsotype E by Etest; how it was run: as §3
Klebsiella pneumoniae [18] = experiment: Antimicrobial activity against CTX-M-2 and TEM-1 producing Klebsiella pneumoniae transconjugants/transformants with PFGE pulsotype F by Etest; how it was run: as §3
Klebsiella pneumoniae [19] = experiment: Antimicrobial activity against CTX-M-59 and TEM-1 producing Klebsiella pneumoniae transconjugants/transformants with PFGE pulsotype G by Etest; how it was run: as §3
Klebsiella pneumoniae [20] = experiment: Antimicrobial activity against CTX-M-2 and TEM-1 producing Klebsiella pneumoniae transconjugants/transformants with PFGE pulsotype H by Etest; how it was run: as §3
Klebsiella pneumoniae [21] = experiment: Antimicrobial activity against CTX-M-2 and TEM-1 producing Klebsiella pneumoniae transconjugants/transformants with PFGE pulsotype I by Etest; how it was run: as §3
Klebsiella pneumoniae [22] = experiment: Antimicrobial activity against CTX-M-2 and TEM-1 producing Klebsiella pneumoniae transconjugants/transformants with PFGE pulsotype J by Etest; how it was run: as §3

| Structure (SMILES) | MIC (Klebsiella pneumoniae [1]) [µg/mL] | MIC (Klebsiella pneumoniae [2]) [µg/mL] | MIC (Klebsiella pneumoniae [3]) [µg/mL] | MIC (Klebsiella pneumoniae [4]) [µg/mL] | MIC (Klebsiella pneumoniae [5]) [µg/mL] | MIC (Klebsiella pneumoniae [6]) [µg/mL] | MIC (Klebsiella pneumoniae [7]) [µg/mL] | MIC (Klebsiella pneumoniae [8]) [µg/mL] | MIC (Escherichia coli [9]) [µg/mL] | MIC (Escherichia coli [10]) [µg/mL] | MIC (Klebsiella pneumoniae [11]) [µg/mL] | MIC (Klebsiella pneumoniae [12]) [µg/mL] | other results |
| --- | --- | --- | --- | --- | --- | --- | --- | --- | --- | --- | --- | --- | --- |
| CO/N=C(\C(=O)N[C@@H]1C(=O)N2C(C(=O)[O-])=C(C[N+]3(C)CCCC3)CS[C@H]12)c1csc(N)n1 | 128 (≈ 266 µM) | 256 (≈ 533 µM) | 4 (≈ 8.32 µM) | > 256 | 32 (≈ 66.6 µM) | > 256 | 256 (≈ 533 µM) | 12 (≈ 25 µM) | 4 (≈ 8.32 µM) | 4 (≈ 8.32 µM) | 256 (≈ 533 µM) | 1.5 (≈ 3.12 µM) | – |
| C[C@H]1[C@H](NC(=O)/C(=N\OC(C)(C)C(=O)O)c2csc(N)n2)C(=O)N1S(=O)(=O)O [AZTREONAM] | 48 (≈ 110 µM) | 32 (≈ 73.5 µM) | 256 (≈ 588 µM) | 256 (≈ 588 µM) | 64 (≈ 147 µM) | 48 (≈ 110 µM) | 24 (≈ 55.1 µM) | 128 (≈ 294 µM) | 12 (≈ 27.6 µM) | 12 (≈ 27.6 µM) | 256 (≈ 588 µM) | > 256 | MIC (Klebsiella pneumoniae [13]): 24 µg/mL (≈ 55.1 µM); MIC (Klebsiella pneumoniae [14]): 32 µg/mL (≈ 73.5 µM); MIC (Klebsiella pneumoniae [15]): > 256 µg/mL; MIC (Klebsiella pneumoniae [16]): > 256 µg/mL; MIC (Klebsiella pneumoniae [17]): 48 µg/mL (≈ 110 µM); MIC (Klebsiella pneumoniae [18]): > 256 µg/mL; MIC (Klebsiella pneumoniae [19]): > 256 µg/mL; MIC (Klebsiella pneumoniae [20]): > 256 µg/mL; MIC (Klebsiella pneumoniae [21]): > 256 µg/mL; MIC (Klebsiella pneumoniae [22]): > 256 µg/mL |
